# Data: ChEMBL document CHEMBL1137942, “Design, synthesis, and biological activity of novel, potent, and selective (benzoylaminomethyl)thiophene sulfonamide inhibitors of c-Jun-N-terminal kinase” (J Med Chem, 2004)
# What was measured:
# [1] = molecular target: Tyrosine-protein kinase ABL2 (Mus musculus) (UniProt Q4JIM5); assay: Percentage activity of mouse Arg in the presence of 10 uM of compound and 10 uM of ATP in comparison with control
# [2] = molecular target: Proto-oncogene tyrosine-protein kinase Src (Homo sapiens) (UniProt P12931); assay: Percentage activity of human cSRC in the presence of 10 uM of compound and 10 uM of ATP in comparison with control
# [3] = molecular target: Cyclin-dependent kinase 1/cyclin B (Homo sapiens) (UniProt P06493+P14635+Q8WWL7+O95067); assay: Percentage activity of human CDK1 (with cyclin B) in the presence of 10 uM of compound and 10 uM of ATP in comparison with control; format: protein-complex assay
# [4] = molecular target: Serine/threonine-protein kinase Chk1 (Homo sapiens) (UniProt O14757); assay: Percentage activity of human CHK1 in the presence of 10 uM of compound and 10 uM of ATP in comparison with control
# [5] = molecular target: Cyclin-dependent kinase 7/ cyclin H (Homo sapiens) (UniProt P51946+P50613); assay: Percentage activity of human CDK7 with cyclin H/MAT1) in the presence of 10 uM of compound and 10 uM of ATP in comparison with control; format: protein-complex assay
# [6] = molecular target: Protein kinase C delta type (Homo sapiens) (UniProt Q05655); assay: Percentage activity of human PKC delta in the presence of 10 uM of compound and 10 uM of ATP in comparison with control
# SCG [7] = assay: Cell activity of JNK inhibitors in neuronal apoptosis assay in SCG cells, percentage rescued neurons at 3uM compound concentration after 24 hours; format: functional, Rattus norvegicus
# [8] = molecular target: Fibroblast growth factor receptor 3 (Homo sapiens) (UniProt P22607); assay: Percentage activity of human FGFR3 in the presence of 10 uM of compound and 10 uM of ATP in comparison with control
# [9] = molecular target: Casein kinase II (Homo sapiens) (UniProt P67870+P68400+P19784); assay: Percentage activity of human CK2 in the presence of 10 uM of compound and 10 uM of ATP in comparison with control; format: protein-complex assay
# [10] = molecular target: Ribosomal protein S6 kinase alpha-1 (Homo sapiens) (UniProt Q15418); assay: Percentage activity of human Rsk1 in the presence of 10 uM of compound and 10 uM of ATP in comparison with control
# [11] = molecular target: Protein kinase C beta type (Homo sapiens) (UniProt P05771); assay: Percentage activity of human PKC betaII -His in the presence of 10 uM of compound and 10 uM of ATP in comparison with control
# [12] = molecular target: Insulin receptor (Homo sapiens) (UniProt P06213); assay: Percentage activity of human IR in the presence of 10 uM of compound and 10 uM of ATP in comparison with control
# [13] = molecular target: Mitogen-activated protein kinase 9 (Homo sapiens, UniProt P45984); assay: Inhibition of human JNK2
# In short: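 Radiometric SPA kinase assay: 0.5 µg recombinant preactivated GST-JNK2, 1 µg biotinylated GST-c-Jun, and 2 µM [33P]γ-ATP (2 nCi/µL). Buffer was 50 mM Tris-HCl pH 8.0, 10 mM MgCl2, 1 mM DTT and 100 µM NaVO4, with or without inhibitor, 120 min at rt. Stopped with streptavidin SPA beads, 5 mM EDTA, 0.1% Triton X-100 and 50 µM ATP in PBS; 60 min. Beads were centrifuged, washed, and counted by scintillation.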
# [14] = molecular target: Dual specificity mitogen-activated protein kinase kinase 1 (Homo sapiens) (UniProt Q02750); assay: Percentage activity of human MEK1 in the presence of 10 uM of compound and 10 uM of ATP in comparison with control
# [15] = molecular target: Ca2+/calmodulin-dependent protein kinase II (CaM kinase II) (Rattus norvegicus) (UniProt P11275+P08413+P15791+P11730); assay: Percentage activity of rat CaMKII in the presence of 10uM of compound and 10uM of ATP in comparison with control; format: protein assay
# [16] = molecular target: Tyrosine-protein kinase SYK (Homo sapiens) (UniProt P43405); assay: Percentage activity of human Syk in the presence of 10 uM of compound and 10 uM of ATP in comparison with control
# [17] = molecular target: CDK6/cyclin D3 (Homo sapiens) (UniProt P30281+Q00534); assay: Percentage activity of human CDK6 with cyclin D3) in the presence of 10uM of compound and 10uM of ATP in comparison with control; format: protein-complex assay
# SCG [18] = assay: Cell activity of JNK inhibitors in neuronal apoptosis assay in SCG cells, percentage rescued neurons at 3 uM compound concentration after 48 hours; format: functional, Rattus norvegicus
# In short: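 They were cultured in Leibowitz medium with 5% rat serum, 0.75 µg/mL NGF 7S and arabinosine C 10^-5 M. On day 4, medium was switched to 10 µg/mL anti-NGF antibody without NGF or AraC, with inhibitor in 1% DMSO. After 24 h, cells were refed initial medium minus AraC. After another 24 h, viability was read by MTT (0.5 mg/mL, 30 min, 37 °C), OD 590 nm.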
# [19] = molecular target: RAC-alpha serine/threonine-protein kinase (Homo sapiens) (UniProt P31749); assay: Percentage activity of human PKB alpha in the presence of 10 uM of compound and 10 uM of ATP in comparison with control
# Homo sapiens = species on record: Homo sapiens; assay: Percentage activity of human Rsk2 in the presence of 10 uM of compound and 10 uM of ATP in comparison with control
# [20] = molecular target: Tyrosine-protein kinase Blk (Mus musculus) (UniProt P16277); assay: Percentage activity of mouse Blk in the presence of 10 uM of compound and 10 uM of ATP in comparison with control
# [21] = molecular target: Mitogen-activated protein kinase 1 (Homo sapiens) (UniProt P28482); assay: Percentage activity of human MAPK1 in the presence of 10 uM of compound and 10 uM of ATP in comparison with control
# [22] = molecular target: Tyrosine-protein kinase ABL1 (Mus musculus) (UniProt P00520); assay: Percentage activity of mouse Abl in the presence of 10 uM of compound and 10 uM of ATP in comparison with control
# [23] = molecular target: Mitogen-activated protein kinase 11 (Homo sapiens) (UniProt Q15759); assay: Percentage activity of human SAPK2b in the presence of 10 uM of compound and 10 uM of ATP in comparison with control
# [24] = molecular target: Tyrosine-protein kinase ZAP-70 (Homo sapiens) (UniProt P43403); assay: Percentage activity of human ZAP-70 in the presence of 10 uM of compound and 10 uM of ATP in comparison with control
# Chain of Mitogen-activated protein kinase 9 (P45984 whole entry): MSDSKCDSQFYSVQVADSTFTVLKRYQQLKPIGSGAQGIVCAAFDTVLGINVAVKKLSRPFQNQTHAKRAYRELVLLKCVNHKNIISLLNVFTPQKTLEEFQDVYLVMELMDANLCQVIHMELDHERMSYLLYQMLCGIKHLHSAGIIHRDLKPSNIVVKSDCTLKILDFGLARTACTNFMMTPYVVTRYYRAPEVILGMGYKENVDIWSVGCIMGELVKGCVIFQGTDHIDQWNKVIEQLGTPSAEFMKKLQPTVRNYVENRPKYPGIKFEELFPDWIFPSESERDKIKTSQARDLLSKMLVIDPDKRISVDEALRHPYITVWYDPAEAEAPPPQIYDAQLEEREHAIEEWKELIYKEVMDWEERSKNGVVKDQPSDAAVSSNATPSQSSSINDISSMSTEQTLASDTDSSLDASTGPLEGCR
# Chain of Insulin receptor (Homo sapiens) (P06213 28-758 limits assumed): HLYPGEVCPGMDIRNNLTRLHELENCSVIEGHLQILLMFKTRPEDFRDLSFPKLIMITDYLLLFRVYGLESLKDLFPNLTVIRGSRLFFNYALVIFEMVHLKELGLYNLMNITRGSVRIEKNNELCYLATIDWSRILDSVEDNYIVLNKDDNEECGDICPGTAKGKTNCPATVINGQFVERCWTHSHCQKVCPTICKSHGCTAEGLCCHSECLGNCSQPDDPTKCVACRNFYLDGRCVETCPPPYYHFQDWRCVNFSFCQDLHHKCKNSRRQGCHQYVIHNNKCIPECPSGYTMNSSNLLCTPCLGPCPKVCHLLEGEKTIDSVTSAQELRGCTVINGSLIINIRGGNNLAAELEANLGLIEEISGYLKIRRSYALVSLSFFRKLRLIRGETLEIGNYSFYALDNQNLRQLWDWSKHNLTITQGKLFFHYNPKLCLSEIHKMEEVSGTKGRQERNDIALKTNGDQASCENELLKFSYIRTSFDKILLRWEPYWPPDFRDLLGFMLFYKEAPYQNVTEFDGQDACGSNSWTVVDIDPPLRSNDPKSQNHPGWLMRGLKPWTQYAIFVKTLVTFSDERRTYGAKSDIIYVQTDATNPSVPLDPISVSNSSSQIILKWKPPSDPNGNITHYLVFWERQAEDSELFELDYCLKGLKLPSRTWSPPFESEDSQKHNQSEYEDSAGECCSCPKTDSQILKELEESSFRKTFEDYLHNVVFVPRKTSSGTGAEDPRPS
# Chain of Insulin receptor (Homo sapiens) (P06213 763-1382 limits assumed): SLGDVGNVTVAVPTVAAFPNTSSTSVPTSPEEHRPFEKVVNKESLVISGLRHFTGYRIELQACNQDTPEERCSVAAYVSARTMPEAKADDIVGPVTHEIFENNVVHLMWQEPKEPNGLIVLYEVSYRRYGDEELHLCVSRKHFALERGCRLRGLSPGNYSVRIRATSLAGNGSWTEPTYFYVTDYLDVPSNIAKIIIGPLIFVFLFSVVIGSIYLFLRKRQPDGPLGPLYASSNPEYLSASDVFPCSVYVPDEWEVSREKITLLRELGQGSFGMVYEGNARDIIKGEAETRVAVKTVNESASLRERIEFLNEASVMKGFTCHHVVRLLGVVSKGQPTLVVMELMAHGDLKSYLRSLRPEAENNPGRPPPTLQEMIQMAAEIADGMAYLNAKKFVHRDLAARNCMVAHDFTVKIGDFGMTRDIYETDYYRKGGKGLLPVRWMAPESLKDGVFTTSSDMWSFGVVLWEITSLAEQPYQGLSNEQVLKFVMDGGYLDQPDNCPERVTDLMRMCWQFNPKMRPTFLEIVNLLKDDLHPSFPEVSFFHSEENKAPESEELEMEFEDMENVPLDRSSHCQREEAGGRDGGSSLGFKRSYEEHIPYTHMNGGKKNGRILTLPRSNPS
# Chain of Protein kinase C beta type (Homo sapiens) (P05771 2-671 limits assumed): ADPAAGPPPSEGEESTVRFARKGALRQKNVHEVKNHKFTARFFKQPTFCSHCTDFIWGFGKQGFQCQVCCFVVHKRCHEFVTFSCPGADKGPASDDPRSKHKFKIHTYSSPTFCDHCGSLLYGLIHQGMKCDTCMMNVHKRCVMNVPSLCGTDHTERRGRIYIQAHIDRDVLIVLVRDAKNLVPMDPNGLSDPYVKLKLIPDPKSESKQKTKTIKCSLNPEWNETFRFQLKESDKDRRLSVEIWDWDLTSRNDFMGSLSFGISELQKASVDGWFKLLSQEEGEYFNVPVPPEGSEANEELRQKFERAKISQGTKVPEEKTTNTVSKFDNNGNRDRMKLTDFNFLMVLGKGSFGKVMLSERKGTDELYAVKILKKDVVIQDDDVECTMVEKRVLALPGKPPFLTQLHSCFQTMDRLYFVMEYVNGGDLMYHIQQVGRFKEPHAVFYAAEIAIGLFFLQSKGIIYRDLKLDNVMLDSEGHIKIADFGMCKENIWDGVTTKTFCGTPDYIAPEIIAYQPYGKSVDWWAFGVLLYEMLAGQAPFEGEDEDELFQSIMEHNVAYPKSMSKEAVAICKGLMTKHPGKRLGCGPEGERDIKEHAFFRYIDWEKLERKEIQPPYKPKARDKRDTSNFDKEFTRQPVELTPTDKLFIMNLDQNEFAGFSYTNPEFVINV
# Chain of Ribosomal protein S6 kinase alpha-1 (Homo sapiens) (Q15418 whole entry): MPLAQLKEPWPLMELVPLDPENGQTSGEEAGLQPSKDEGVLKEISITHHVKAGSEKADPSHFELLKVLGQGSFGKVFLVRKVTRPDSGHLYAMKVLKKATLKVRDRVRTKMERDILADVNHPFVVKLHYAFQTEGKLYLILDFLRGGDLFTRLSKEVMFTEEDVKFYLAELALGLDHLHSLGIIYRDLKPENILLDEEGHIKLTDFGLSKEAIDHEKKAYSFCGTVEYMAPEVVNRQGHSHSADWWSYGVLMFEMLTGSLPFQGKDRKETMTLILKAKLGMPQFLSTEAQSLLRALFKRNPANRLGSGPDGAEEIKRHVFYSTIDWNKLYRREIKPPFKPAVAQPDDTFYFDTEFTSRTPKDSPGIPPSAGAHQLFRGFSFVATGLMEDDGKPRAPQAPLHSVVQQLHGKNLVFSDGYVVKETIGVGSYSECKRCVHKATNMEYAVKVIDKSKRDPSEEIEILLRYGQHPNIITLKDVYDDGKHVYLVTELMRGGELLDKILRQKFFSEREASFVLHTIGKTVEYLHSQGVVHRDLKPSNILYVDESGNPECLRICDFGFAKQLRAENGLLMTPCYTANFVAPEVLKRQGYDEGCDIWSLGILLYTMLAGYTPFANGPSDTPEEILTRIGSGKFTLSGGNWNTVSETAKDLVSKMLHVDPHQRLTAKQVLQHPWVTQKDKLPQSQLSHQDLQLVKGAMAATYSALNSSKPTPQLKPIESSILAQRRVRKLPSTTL
# Chain of Serine/threonine-protein kinase Chk1 (Homo sapiens) (O14757 whole entry): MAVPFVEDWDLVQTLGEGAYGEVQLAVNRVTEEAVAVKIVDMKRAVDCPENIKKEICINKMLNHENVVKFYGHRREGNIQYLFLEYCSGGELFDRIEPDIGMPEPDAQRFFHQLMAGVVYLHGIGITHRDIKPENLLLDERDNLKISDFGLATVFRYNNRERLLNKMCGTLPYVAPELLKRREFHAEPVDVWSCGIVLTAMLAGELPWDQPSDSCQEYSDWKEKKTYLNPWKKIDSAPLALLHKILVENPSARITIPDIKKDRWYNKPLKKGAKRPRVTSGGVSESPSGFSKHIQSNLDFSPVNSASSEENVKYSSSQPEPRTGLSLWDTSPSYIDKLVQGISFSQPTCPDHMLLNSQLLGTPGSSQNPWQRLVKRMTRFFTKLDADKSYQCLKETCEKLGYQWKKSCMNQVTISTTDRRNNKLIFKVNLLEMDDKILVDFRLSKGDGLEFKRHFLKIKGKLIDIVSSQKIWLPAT
# Chain of Fibroblast growth factor receptor 3 (Homo sapiens) (P22607 23-806 limits assumed): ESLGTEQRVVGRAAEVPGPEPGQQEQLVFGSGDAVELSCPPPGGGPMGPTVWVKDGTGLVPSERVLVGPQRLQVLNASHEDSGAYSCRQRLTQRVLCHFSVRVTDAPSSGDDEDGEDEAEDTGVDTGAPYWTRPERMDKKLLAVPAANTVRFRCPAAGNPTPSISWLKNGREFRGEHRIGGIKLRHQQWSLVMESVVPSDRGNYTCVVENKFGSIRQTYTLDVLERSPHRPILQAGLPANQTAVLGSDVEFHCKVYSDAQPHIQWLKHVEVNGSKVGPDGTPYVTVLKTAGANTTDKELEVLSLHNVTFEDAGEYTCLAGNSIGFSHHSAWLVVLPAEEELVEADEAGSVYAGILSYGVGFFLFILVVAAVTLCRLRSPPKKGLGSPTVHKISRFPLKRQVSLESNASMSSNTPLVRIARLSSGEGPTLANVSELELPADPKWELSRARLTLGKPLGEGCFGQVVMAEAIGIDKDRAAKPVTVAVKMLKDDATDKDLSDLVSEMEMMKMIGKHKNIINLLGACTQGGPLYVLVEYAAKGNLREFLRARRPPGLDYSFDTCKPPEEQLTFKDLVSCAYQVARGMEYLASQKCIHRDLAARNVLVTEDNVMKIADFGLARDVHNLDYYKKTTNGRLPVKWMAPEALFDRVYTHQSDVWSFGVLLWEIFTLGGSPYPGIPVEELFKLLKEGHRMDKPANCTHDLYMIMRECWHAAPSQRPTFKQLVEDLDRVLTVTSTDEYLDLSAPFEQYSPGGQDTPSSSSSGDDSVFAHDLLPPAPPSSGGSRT
# Chain of RAC-alpha serine/threonine-protein kinase (Homo sapiens) (P31749 whole entry): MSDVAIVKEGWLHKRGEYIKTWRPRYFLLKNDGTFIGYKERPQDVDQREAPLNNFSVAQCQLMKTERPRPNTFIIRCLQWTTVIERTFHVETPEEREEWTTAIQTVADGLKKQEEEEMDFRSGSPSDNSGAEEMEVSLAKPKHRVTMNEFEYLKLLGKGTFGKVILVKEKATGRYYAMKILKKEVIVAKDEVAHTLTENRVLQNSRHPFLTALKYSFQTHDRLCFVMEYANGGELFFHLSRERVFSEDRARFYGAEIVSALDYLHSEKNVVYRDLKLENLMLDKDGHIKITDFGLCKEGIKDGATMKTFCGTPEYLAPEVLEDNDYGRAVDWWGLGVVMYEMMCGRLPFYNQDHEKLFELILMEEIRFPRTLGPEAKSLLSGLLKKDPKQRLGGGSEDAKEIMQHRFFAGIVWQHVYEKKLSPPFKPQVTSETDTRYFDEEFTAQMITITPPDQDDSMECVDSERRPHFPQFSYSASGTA
smiles,measurement,setting,value
O=C(NCc1ccc(S(=O)(=O)N2CCC(n3nnc4ccccc43)CC2)s1)c1ccc(Cl)cc1,Activity,[1],91%
same,Activity,[2],67%
same,Activity,[3],102%
same,Activity,[4],130%
same,Activity,[5],94%
same,Activity,[6],95%
same,Rescued neurons,SCG [7],22.9%
same,Activity,[8],76%
same,Activity,[9],99%
same,Activity,[10],93%
same,Activity,[11],88%
same,Activity,[12],103%
same,IC50,[13],650 nM
same,Activity,[14],98%
same,Activity,[15],93%
same,Activity,[16],75%
same,Activity,[17],102%
same,Rescued neurons,SCG [18],25.2%
same,Activity,[19],51%
same,Activity,Homo sapiens,77%
same,Activity,[20],78%
same,Activity,[21],97%
same,Activity,[22],80%
same,Activity,[23],100%
same,Activity,[24],121%
